# PKD1 kinase inh: PKD1 (human) kinase inhibition; Q15139; PKD1 kinase fluorescence polarization assay; inhibition, % (no concentration beside the values); 200,000 compounds, 0.056% hits; AID 797
# EBV gp42 inh: EBV gp42 inhibition; Q1HVG2; Fluorescence polarization binding assay, mP read-out; inhibition, % (tested at 21.74 µM); 220,000 compounds, 0.42% hits
# eIF4E-4G inh: inhibitors of eIF4E and eIF4G interaction in translation initiation; inhibition, % at 21.7 µM; AID 782; P63073+Q04637; 220,000 compounds, 0.37% hits; TR-FRET eIF4E-eIF4GI(517-606) binding, 2 h;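 active = inhibition above about 30%, limit read from the data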;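 note: 0% = full FRET control wells and 100% = background wells lacking eIF4GI fragment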
# 14-3-3 Bad inh: disrupts binding of bovine 14-3-3 zeta to phospho-Bad peptide. TR-FRET 14-3-3zeta/Dy647-pBad peptide displacement, 1 h. 220,000 compounds, 0.71% hits. inhibition, % at 21.7 µM;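 active = inhibition above about 70%, limit read from the data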;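 note: 0% = full 14-3-3 plus peptide FRET controls and 100% = background without 14-3-3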
# RBBP9 inh: inhibitors of human serine hydrolase RBBP9; recombinant RBBP9, FP-Rh probe fluorescence polarization; 220,000 compounds, 0.2% hits; inhibition, % at 7.94 µM;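 active = inhibition above the campaign mean of all tested compounds plus 3 SD, cut at about 14% in these data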;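 note: plate controls were DMSO wells with RBBP9 for no effect and wells lacking RBBP9 protein for full effect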
#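 System: RBBP9 protein / Quantity: 2.5 µM RBBP9 dispensing solution, before mixing / Also added: Serine-hydrolase probe FP-Rh, 375 nM pre-mixing / Dosing: 7.94 µM single dose, 0.794% DMSO / Timing: enzyme-compound preincubation 30 min, then probe labeling 45 min, 25 °C / Signal: FP readout at 525/598 nm / Controls: DMSO-treated enzyme wells and wells lacking RBBP9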
# An asterisk follows results filed as active; i = inactive; . = no result given; [ ] = dose if it differs, or a comment. Compounds with a hit are over-represented: about 1.6% of the library has one in this group of screens. Cut-off read from the data, not from the text of the source, unless noted: active = inhibition above about 50%; inactive = the rest.
SMILES,PKD1 kinase inh,EBV gp42 inh,eIF4E-4G inh,14-3-3 Bad inh,RBBP9 inh
Nc1cnc(Nc2ccc(Br)cc2)nc1N,.,-6.7,4.7,-6.7,-4.0
COc1ccc(-n2c(=O)c3c(C)c(C)sc3n(Cc3ccc(F)cc3)c2=O)c(OC)c1,1.2,6.3,-2.9,-3.0,4.7
Cc1cc(NC(=O)CSc2nc3ccccc3c(=O)n2Cc2ccc(F)cc2)no1,-7.1,-14.7,11.7,73.7*,-10.6
CCn1c(SCCN2CCCCC2)nnc1-c1ccc(S(=O)(=O)N2CCOCC2)cc1,1.1,-14.7,-15.3,74.6*,-6.1
Cc1ccccc1CSc1nnc(-c2cnccn2)n1C,.,6.5,-1.6,-2.6,-6.5
COc1cccc(CNc2ccc(F)c(Cl)c2)c1,1.9,-25.8,2.7,78.3*,-10.5
O=S1(=O)Cc2cc3ccccc3cc2C1,-7.8,14.5,-2.3,-12.1,-3.6
CCc1ccc(NC(=O)N(CCN(C)C)C(C)c2cccnc2)cc1 (stereo unspecified),-8.4,-13.7,2.8,2.6,-8.2
CNc1cccc2c1C(=O)c1ccccc1C2=O,6.8,78.4*,-1.5,-10.6,-3.2
O=C(O)CCC(=O)N1N=C(c2ccc(Br)cc2)CC1c1cccs1 (stereo unspecified),0.9,7.4,-1.0,82.1*,-0.7
CC(C)(C)c1ccc(OCC(=O)Nc2ccc3c4c(cccc24)C(=O)NC3=O)cc1,-1.8,57.0*,-7.9,-15.6,-5.1
CC1=CC(=C(C#N)c2nc3ccccc3s2)C=C(C)N1CC1CCCO1 (stereo unspecified),-2.8,155.2*,0.9,-9.0,-6.5
O=C(c1cccc(F)c1)N1CCN(Cc2ccco2)CC1,7.5,10.9,12.8,60.8,2.2
O=[n+]1c2c(n([O-])c3cc(F)c(N4CCCC4)cc31)CCC2,-0.5,.,.,.,-6.1
Cc1ccccc1NC(=O)c1ccc(Cl)c(NC(=O)c2cccnc2)c1,-11.2,-14.0,1.4,-6.8,-1.1
OC(CNCc1ccccc1Cl)C(F)(F)F (stereo unspecified),-0.9,-6.9,0.9,82.4*,2.4
COc1ccc(CCn2c(=S)[nH]c3cc(C(=O)NCc4ccco4)ccc3c2=O)cc1OC,4.3,-101.7,12.3,76.7*,-1.0
CC1(C)C2CCC1(CS(=O)(=O)N1CCC(C(=O)O)CC1)C(=O)C2 (stereo unspecified),.,-422.2,-2.4,-4.2,-7.3
O=C(Nc1ccc2nc3ccccc3nc2c1)c1ccccc1,-4.4,73.1*,-5.4,3.6,1.7
CC(C)CN1CCNC(=O)C1CC(=O)NCCCN1CCCc2ccccc21 (stereo unspecified),-4.2,11.7,7.4,3.8,-1.5
CC(C)CC1=NN(C(=O)c2ccncc2)C(O)(C(F)(F)F)C1 (stereo unspecified),-1.1,6.2,2.2,3.5,-2.5
COc1ccc(C(=O)CSc2n[nH]c(C)n2)cc1[N+](=O)[O-],1.0,-20.3,1.7,-3.0,4.3
COCCNC(=O)c1ccc2c(=O)n(CCOC)c(=O)[nH]c2c1,-11.8,-9.7,0.9,84.7*,-3.4
CCCc1cc(=O)[nH]c(SCc2ccccc2)n1,-4.8,-2.1,5.7,0.5,-2.1
CCn1cc(Br)c(C(=O)N2CCN(c3ccccc3)CC2)n1,-5.2,-10.8,1.2,71.9*,11.0
SMILES,PKD1 kinase inh,EBV gp42 inh,eIF4E-4G inh,14-3-3 Bad inh,RBBP9 inh
CCN(C(=O)COC(=O)c1ccc(Br)o1)C1CCCCC1,-7.0,-6.7,0.8,6.0,-1.8
CCOC(=O)N1CCC2(CC1)C(C#N)=C(N)Oc1c2c(C)nn1-c1cccc(Cl)c1,4.9,52.4*,3.9,-5.5,-3.6
COc1ccc(/C=C2/N=C(c3cccs3)OC2=O)cc1OC(C)C,5.6,107.4*,-2.5,-18.3,6.9
COc1ccc(-c2cc(C(F)(F)F)c3c(n2)sc2c(O)cc(=O)[nH]c23)c(OC)c1,1.8,68.5*,15.3,-10.9,-2.2
CCCc1cc(=O)[nH]c(SCCCCN2C(=O)c3ccccc3C2=O)n1,108.7*,-8.6,-1.2,-7.0,-8.5
CCOc1ccc(Nc2ncnc3c2cnn3Cc2ccccc2)cc1,-10.1,-20.6,0.4,80.3*,-5.8
O=C(CC1CCCCC1)NCC1CCCO1 (stereo unspecified),-12.9,-21.9,38.4*,-4.5,11.2
CCN(CC)S(=O)(=O)c1ccc(NC2c3ncccc3C(=O)N2Cc2ccccc2)cc1 (stereo unspecified),-6.2,-9.4,0.3,81.2*,-3.5
O=C(CCCOc1ccc(Cl)cc1Cl)Nc1cccnc1,-6.3,-0.6,2.7,78.4*,-6.0
Cc1ccc(NCc2ccco2)cc1C,-7.9,-8.5,2.2,71.0*,-13.7
O=[N+]([O-])c1ccccc1Nc1c2ccccc2nc2ccccc12,-2.5,-9.2,-0.8,-16.3,-7.3
CCOC(=O)CSC1=N/C(=C\c2ccc(OC)c(OC)c2)C(=O)N1C,-5.9,5.1,i,73.8*[fluorescence artefact?],-11.7
O=C1OCC2OC(O)C(O)C(O)C2OC(=O)c2cc(O)c(O)c(O)c2-c2c(O)c(O)c3oc(=O)c4c(c(O)c(O)c5oc(=O)c2c3c54)-c2c1cc(O)c(O)c2O (stereo unspecified),.,22.1,34.4*,75.2*,.
COc1ccc(OC)c(NC(=O)CN(C)CC(=O)Nc2ccccc2Br)c1,-3.0,-11.9,4.8,29.2,4.4
CCCCCC#CCC#CCC#CCC#CCCCC(=O)O,-6.9,36.5,36.5*,88.7*,-10.1
Cc1cccc(-c2oc(C)c(C)[n+]2[O-])c1,-4.8,-10.0,-11.6,72.5*,-1.1
O=S(=O)(c1ccccc1)N1CCN(c2ccnc3cc(Cl)ccc23)CC1,0.9,9.2,-1.1,70.7*,-9.0
O=C(CSc1ccccn1)N/N=C/c1cc([N+](=O)[O-])ccc1O,.,-5.6,-12.9,-3.6,-1.4
COc1ccc(C(=O)NCCn2cc(SCC(=O)Nc3nnc(C)s3)c3ccccc32)cc1,-3.9,-26.3,-1.9,12.0,0.0
NC(=O)C(=CNc1nc(-c2ccc(Cl)c(Cl)c2)cs1)C(N)=O,.,-6.8,12.3,25.6,6.3
Cc1ccccc1OCc1nnc(SCC(=O)Nc2ccc(N3CCOCC3)c(Cl)c2)n1C,1.8,-6.3,-1.8,5.8,0.2
CC(C)CNC(=O)c1cccc(NC(=O)COc2ccc([N+](=O)[O-])cc2)c1,-5.0,2.9,-0.1,9.3,-2.8
COc1ccc(C(=O)n2c(SC)nc3cc4c(cc32)OCCO4)cc1,-1.2,-3.9,-6.6,-7.5,3.4
COc1cc(CN(C(=O)c2ccco2)c2ccc(C)cc2)ccc1O,-4.8,-13.6,36.9*[fluorescence artefact?],1.1,-3.5
O=C(Cn1cncc1-c1ccc([N+](=O)[O-])cc1)Nc1cccc2ccccc12,-1.9,20.4,8.7,72.5*[fluorescence artefact?],-9.9
COC(=O)c1ccc(C)c(NC(=O)CCSc2ccc(Cl)cc2)c1,-1.6,99.4*,3.0,22.2,-1.6
